Laboratory results as given in ChEMBL document CHEMBL1134906, “Arylpiperazine substituted heterocycles as selective alpha(1a) adrenergic antagonists” (Bioorg Med Chem Lett, 2002).

Experiments:
[1] = biological target: T1, Alpha-1D adrenergic receptor (Homo sapiens, UniProt P25100); assay: Displacement of [125I]HEAT from human Alpha-1D adrenergic receptor
T1 sequence (P25100 whole entry): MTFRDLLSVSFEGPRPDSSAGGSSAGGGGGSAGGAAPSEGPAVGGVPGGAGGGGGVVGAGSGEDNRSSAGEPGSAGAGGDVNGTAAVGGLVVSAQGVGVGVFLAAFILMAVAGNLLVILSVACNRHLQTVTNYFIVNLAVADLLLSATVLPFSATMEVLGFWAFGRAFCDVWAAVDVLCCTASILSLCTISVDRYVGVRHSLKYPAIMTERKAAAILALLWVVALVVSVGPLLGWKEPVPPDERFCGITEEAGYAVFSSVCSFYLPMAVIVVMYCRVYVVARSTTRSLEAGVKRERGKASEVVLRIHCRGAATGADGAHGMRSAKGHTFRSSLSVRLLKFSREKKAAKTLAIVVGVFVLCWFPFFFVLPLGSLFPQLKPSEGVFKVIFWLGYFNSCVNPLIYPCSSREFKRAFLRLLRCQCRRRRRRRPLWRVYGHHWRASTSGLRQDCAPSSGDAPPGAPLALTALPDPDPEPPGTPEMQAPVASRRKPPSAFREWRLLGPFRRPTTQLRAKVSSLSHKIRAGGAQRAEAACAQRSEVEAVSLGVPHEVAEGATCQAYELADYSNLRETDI
In short: (§1)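 Radioligand competition binding against 125I-HEAT ((±)-β-([125I]-3-iodo-4-hydroxyphenyl)ethylaminomethyl-tetralone), with COS cells as the receptor source. Ki values are derived from displacement and reported as means of three experiments.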

[2] = biological target: T2, Alpha-1A adrenergic receptor (Homo sapiens, UniProt P35348); assay: Displacement of [125I]HEAT from human Alpha-1A adrenergic receptor; in short: as §1
T2 sequence (P35348 whole entry): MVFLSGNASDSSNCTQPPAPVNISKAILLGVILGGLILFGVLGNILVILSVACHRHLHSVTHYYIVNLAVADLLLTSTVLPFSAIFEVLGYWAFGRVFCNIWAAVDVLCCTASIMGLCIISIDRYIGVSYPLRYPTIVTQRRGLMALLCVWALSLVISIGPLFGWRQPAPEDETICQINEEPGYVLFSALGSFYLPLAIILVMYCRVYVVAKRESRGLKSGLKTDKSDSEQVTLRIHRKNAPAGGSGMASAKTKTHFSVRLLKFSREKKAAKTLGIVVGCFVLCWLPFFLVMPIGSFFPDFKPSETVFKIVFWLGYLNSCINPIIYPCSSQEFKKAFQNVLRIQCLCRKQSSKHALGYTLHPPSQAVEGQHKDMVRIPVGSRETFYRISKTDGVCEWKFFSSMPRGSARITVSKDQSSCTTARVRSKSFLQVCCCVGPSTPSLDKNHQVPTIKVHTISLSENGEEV

[3] = biological target: T3, Alpha-1B adrenergic receptor (Homo sapiens, UniProt P35368); assay: Displacement of [125I]-HEAT from human Alpha-1B adrenergic receptor; in short: as §1
T3 sequence (P35368 whole entry): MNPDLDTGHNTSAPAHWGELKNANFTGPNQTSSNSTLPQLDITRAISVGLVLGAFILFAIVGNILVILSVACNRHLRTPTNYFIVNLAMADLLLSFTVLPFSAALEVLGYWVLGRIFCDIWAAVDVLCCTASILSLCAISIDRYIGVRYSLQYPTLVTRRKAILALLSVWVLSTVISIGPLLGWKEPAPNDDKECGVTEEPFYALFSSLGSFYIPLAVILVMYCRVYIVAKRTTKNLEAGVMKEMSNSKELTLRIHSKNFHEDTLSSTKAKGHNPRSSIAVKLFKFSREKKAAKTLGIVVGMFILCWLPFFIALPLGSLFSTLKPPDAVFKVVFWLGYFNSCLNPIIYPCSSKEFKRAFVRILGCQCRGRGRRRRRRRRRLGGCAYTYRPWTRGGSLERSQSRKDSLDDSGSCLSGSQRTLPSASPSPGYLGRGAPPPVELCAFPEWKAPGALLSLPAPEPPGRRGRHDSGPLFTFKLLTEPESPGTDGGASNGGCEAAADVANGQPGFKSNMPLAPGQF

[4] = biological target: Adrenergic receptors; alpha-1 A & B (Homo sapiens) (UniProt P35348+P35368); assay: Relative binding affinity for alpha-1b and alpha-1a adrenergic receptors; assay type: protein assay
[5] = biological target: Alpha adrenergic receptor (1a and 1d) (Homo sapiens) (UniProt P35348+P25100); assay: Relative binding affinity for alpha-1d and Alpha-1A adrenergic receptors; assay type: protein assay

SMILES	Ki [1] [µM]	Ki [2] [µM]	Ki [3] [µM]	Ki ratio [4]	Ki ratio [5]
CC(C)Oc1ccccc1N1CCN(Cc2nc(CN3CCCC3=O)co2)CC1	> 5	1.3	> 5	> 3.8	> 3.8
OCc1cc(CN2CCN(c3ccccc3Oc3ccccc3)CC2)on1	3.06	1.5	3.72	2.5	2
CC(C)Oc1ccccc1N1CCN(Cc2cc(CN3CCCCC3=O)no2)CC1	1.44	0.0084	> 5	> 595	174
CC(C)Oc1ccccc1N1CCN(Cc2nc(CN3CCCCC3=O)cs2)CC1	0.0395	0.0012	1.74	1450	33
CC(C)Oc1ccccc1N1CCN(Cc2nc(CN3CCCC3=O)cs2)CC1	0.105	0.0009	4.25	4520	112
O=C1CCCCCN1Cc1cc(CN2CCN(c3ccccc3Oc3ccccc3)CC2)on1	0.285	0.086	> 5	> 58	3.3
O=C1CCCN1Cc1cc(CN2CCN(c3ccccc3Oc3ccccc3)CC2)on1	0.0345	0.028	> 5	> 170	1.2
CC(C)Oc1ccccc1N1CCN(Cc2nc(CN3C(=O)CC4(CCCC4)CC3=O)co2)CC1	4.14	0.082	> 5	> 61	50
CC(C)Oc1ccccc1N1CCN(Cc2cc(CN3CCCC3=O)no2)CC1	0.0655	0.0011	2.99	2720	60
CC(C)Oc1ccccc1N1CCN(Cc2nc(CN3CCCCC3=O)co2)CC1	> 5	2.32	> 5	> 2.2	> 2.2
O=C1CCCCN1Cc1cc(CN2CCN(c3ccccc3Oc3ccccc3)CC2)on1	0.17	0.015	2.21	147	11.3
CC(C)Oc1ccccc1N1CCN(Cc2nc(CN3CCCCCC3=O)co2)CC1	> 5	3.47	> 5	> 1.4	> 1.4
CC(C)Oc1ccccc1N1CCN(Cc2nc(CN3C(=O)c4ccccc4C3=O)co2)CC1	1.11	0.297	> 5	> 16.8	3.7
